The values below come from article PMC8113834 (Computational and Structural Biotechnology Journal, 2021).

Square brackets hold non-standard residues; d marks the D form. Peptide text beside a SMILES is read from it. pY = N[C@@H](Cc1ccc(OP(=O)(O)O)cc1)C(=O)O

Test [1] deals with T1, SHP2 C-SH2 (SHP2 106–220) (Homo sapiens, UniProt Q06124).
T1 sequence (Q06124 106-220): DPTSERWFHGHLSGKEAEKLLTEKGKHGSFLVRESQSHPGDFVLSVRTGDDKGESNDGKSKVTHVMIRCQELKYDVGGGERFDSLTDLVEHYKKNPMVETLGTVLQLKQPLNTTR
Put plainly: Isothermal titration calorimetry, peptide titrated onto C-SH2. It is filed as binding.

The target in another test is T2, SHP2 N-SH2 (Homo sapiens, UniProt Q06124).
T2 sequence (Q06124 1-105): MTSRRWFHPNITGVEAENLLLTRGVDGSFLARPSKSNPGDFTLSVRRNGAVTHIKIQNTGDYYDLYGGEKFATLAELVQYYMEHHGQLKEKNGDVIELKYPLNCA
The experiment in a line: NMR 1H,15N-HSQC titration of N-SH2. The settings on record: 1H,15N-HSQC with increasing peptide; protein 200 μM, 298 K. It is filed as binding.

Another test has as its system SHP2 C-SH2. The experiment in a line: NMR 1H,15N-HSQC titration of C-SH2. The test is classed as binding, Human. The settings on record: 1H,15N-HSQC with increasing peptide; protein 200 μM, 298 K. An outline of the steps:
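Uniformly 15N-labelled SHP2 C-SH2 is expressed in Tuner (DE3) E. coli in minimal medium with 15NH4Cl. Protein at 200 µM is titrated with increasing stoichiometric ratios of N-acetylated, C-amidated phosphopeptide. CSPs combine 1H and 0.15-weighted 15N shift differences.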

As to `CC[C@H](C)[C@H](NC(=O)[C@H](CC(N)=O)NC(=O)[C@@H](NC(=O)[C@H](Cc1ccc(OP(=O)(O)O)cc1)NC(=O)[C@H](CCC(=O)O)NC(=O)[C@H](Cc1c[nH]cn1)NC(=O)CNC(=O)[C@H](CCCCN)NC(=O)[C@H](CCCNC(=N)N)NC(=O)[C@H](CCCCN)NC(C)=O)[C@@H](C)O)C(=O)N[C@@H](CCCCN)C(=O)N[C@@H](Cc1ccc(O)cc1)C(=O)N[C@@H](CO)C(N)=O` [SHP2-pY542] (Ac-KRKGHE[pY]TNIKYS-NH2), the Kd (as a rule, the constant that tells how readily two partners part at equilibrium) in test [1] was found to be 28 µM. The “binding to N-SH2 by NMR spectra” value on SHP2 N-SH2 is “neither SHP2-pY542 nor SHP2-pY580 bind significantly”.

Turning to EDSARVpYENVGLE [SHP2-pY580], the “binding to N-SH2 by NMR spectra” value at SHP2 N-SH2 is on record as “neither SHP2-pY542 nor SHP2-pY580 bind significantly”. In the test on SHP2 C-SH2, the “binding to C-SH2 by NMR spectra” value is “no binding”.
